The subject of assay [1] is Escherichia coli. As to the kind of experiment: Antibacterial activity against Escherichia coli C921-61 at upto 16 mM after 14 to 16 hrs by broth dilution method. The assay is classed as functional, organism-based. On the technique in general: Broth dilution looks for growth in wells or tubes with falling amounts of substance.
Assay [2] relates to Staphylococcus aureus. As to the kind of experiment: Antibacterial activity against Staphylococcus aureus ATCC 3556 at upto 16 mM after 14 to 16 hrs by broth dilution method. Type of assay: functional, organism-based.
Assay [3] has as its system Staphylococcus aureus. As to the kind of experiment: Antibacterial activity against Staphylococcus aureus N315 at upto 16 mM after 14 to 16 hrs by broth dilution method. Type of assay: functional, organism-based.
The subject of assay [4] is Escherichia coli. As to the kind of experiment: Antibacterial activity against Escherichia coli K12 at upto 16 mM after 14 to 16 hrs by broth dilution method. The assay is classed as functional, organism-based.
For assay [5], the system named is Escherichia coli. As to the kind of experiment: Antibacterial activity against Escherichia coli K10 at upto 16 mM after 14 to 16 hrs by broth dilution method. The assay is classed as functional, organism-based.
The subject of assay [6] is Staphylococcus aureus. As to the kind of experiment: Antibacterial activity against Staphylococcus aureus Mu50 at upto 16 mM after 14 to 16 hrs by broth dilution method. The assay is classed as functional, organism-based.
Assay [7] concerns Salmonella typhimurium. As to the kind of experiment: Antibacterial activity against Salmonella enterica serovar Typhimurium LT2 at upto 16 mM after 14 to 16 hrs by broth dilution method. Type of assay: functional, organism-based. As to conditions: Salmonella enterica subsp. enterica serovar Typhimurium.
Assay [8] relates to Pseudomonas aeruginosa. As to the kind of experiment: Antibacterial activity against Pseudomonas aeruginosa T2095 after 14 to 16 hrs by broth dilution method. The assay is classed as functional.
The test system of assay [9] is Pseudomonas aeruginosa. As to the kind of experiment: Antibacterial activity against Pseudomonas aeruginosa T15464 after 14 to 16 hrs by broth dilution method. The assay is classed as functional. Put shortly:
(§1)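 CLSI broth dilution in cation-adjusted Mueller-Hinton broth with serial twofold dilutions, with or without spermine or spermidine added. Overnight cultures were diluted in saline to OD600 0.1–0.12, and about 10^5 CFU were inoculated. Incubation was 14–16 h at 37°C. MIC was confirmed in three independent experiments. E. coli acrA mutants were tested with 1 mM spermine; P. aeruginosa isolates with 1 mM spermine or 20 mM spermidine.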

For assay [10], the system named is Escherichia coli. As to the kind of experiment: Antibacterial activity against Escherichia coli C921-61 after 14 to 16 hrs by broth dilution method. The assay is classed as functional.
Assay [11] relates to Escherichia coli. As to the kind of experiment: Antibacterial activity against Escherichia coli K12 after 14 to 16 hrs by broth dilution method. Type of assay: functional.
Assay [12] has as its system Pseudomonas aeruginosa. As to the kind of experiment: Antibacterial activity against streptomycin-resistant Pseudomonas aeruginosa DK100 after 14 to 16 hrs by broth dilution method. The assay is classed as functional. The essentials:
as §1

In assay [13] the test system is Staphylococcus aureus. As to the kind of experiment: Antibacterial activity against Staphylococcus aureus Mu50 after 14 to 16 hrs by broth dilution method. Type of assay: functional.
Assay [14] relates to Pseudomonas aeruginosa. As to the kind of experiment: Antibacterial activity against Pseudomonas aeruginosa M38100A after 14 to 16 hrs by broth dilution method. The assay is classed as functional.
Assay [15] concerns Escherichia coli. As to the kind of experiment: Antibacterial activity against Escherichia coli N818 delta acrA mutant assessed as inhibition of AcrAB efflux pump after 14 to 16 hrs by broth dilution method. Type of assay: functional. The essentials: as §1
In assay [16] the test system is Pseudomonas aeruginosa. As to the kind of experiment: Antibacterial activity against Pseudomonas aeruginosa H4563 after 14 to 16 hrs by broth dilution method. Type of assay: functional.
Assay [17] deals with Pseudomonas aeruginosa. As to the kind of experiment: Antibacterial activity against Pseudomonas aeruginosa F4980 after 14 to 16 hrs by broth dilution method. The assay is classed as functional. Put shortly: as §1
Assay [18] concerns Pseudomonas aeruginosa. As to the kind of experiment: Antibacterial activity against Pseudomonas aeruginosa PAO1 assessed as inhibition of bacterial population at 64 ug/ml after 48 hrs. Type of assay: functional, organism-based. Put shortly: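 Population analysis: overnight 37°C cultures adjusted to 1 x 10^8 to 5 x 10^8 CFU/ml, diluted, 100 µl spread on LB plates with twofold serial dilutions of antibiotic with or without 1 mM spermine, plus LB alone; colonies counted after 48 h at 37°C; triplicate experiments.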

Assay [19] has as its system Staphylococcus aureus. As to the kind of experiment: Antibacterial activity against Staphylococcus aureus ATCC 3556 after 14 to 16 hrs by broth dilution method. Type of assay: functional.
The subject of assay [20] is Salmonella typhimurium. As to the kind of experiment: Antibacterial activity against Salmonella enterica serovar Typhimurium LT2 after 14 to 16 hrs by broth dilution method. Type of assay: functional, Salmonella enterica subsp. enterica serovar Typhimurium.
In assay [21] the test system is Escherichia coli. As to the kind of experiment: Antibacterial activity against Escherichia coli W4573 assessed as inhibition of AcrAB efflux pump after 14 to 16 hrs by broth dilution method. The assay is classed as functional.
The test system of assay [22] is Pseudomonas aeruginosa. As to the kind of experiment: Antibacterial activity against Pseudomonas aeruginosa M37310 after 14 to 16 hrs by broth dilution method. Type of assay: functional.
Assay [23] concerns Escherichia coli. As to the kind of experiment: Antibacterial activity against Escherichia coli K10 after 14 to 16 hrs by broth dilution method. Type of assay: functional.
For assay [24], the system named is Pseudomonas aeruginosa. As to the kind of experiment: Antibacterial activity against Pseudomonas aeruginosa PAO1 after 14 to 16 hrs by broth dilution method. The assay is classed as functional.
The subject of assay [25] is Pseudomonas aeruginosa. As to the kind of experiment: Antibacterial activity against Pseudomonas aeruginosa M22152 after 14 to 16 hrs by broth dilution method. The assay is classed as functional. The essentials: as §1
Assay [26] deals with Pseudomonas aeruginosa. As to the kind of experiment: Antibacterial activity against Pseudomonas aeruginosa T6268 after 14 to 16 hrs by broth dilution method. The assay is classed as functional.
For assay [27], the system named is Pseudomonas aeruginosa. As to the kind of experiment: Antibacterial activity against Pseudomonas aeruginosa F66336 after 14 to 16 hrs by broth dilution method. Type of assay: functional.
Assay [28] relates to Pseudomonas aeruginosa. As to the kind of experiment: Antibacterial activity against Pseudomonas aeruginosa T5177 after 14 to 16 hrs by broth dilution method. The assay is classed as functional. Put shortly: as §1
Assay [29] concerns Pseudomonas aeruginosa. As to the kind of experiment: Antibacterial activity against streptomycin and gentamycin-resistant Pseudomonas aeruginosa DK101 containing oprD mutant after 14 to 16 hrs by broth dilution method. Type of assay: functional. The essentials:
as §1

Assay [30] has as its system Escherichia coli. As to the kind of experiment: Antibacterial activity against Escherichia coli N43 acrA mutant assessed as inhibition of AcrAB efflux pump after 14 to 16 hrs by broth dilution method. Type of assay: functional. Put shortly: as §1
Assay [31] concerns Pseudomonas aeruginosa. As to the kind of experiment: Antibacterial activity against Pseudomonas aeruginosa M38100B after 14 to 16 hrs by broth dilution method. The assay is classed as functional.
Assay [32] deals with Pseudomonas aeruginosa. As to the kind of experiment: Antibacterial activity against Pseudomonas aeruginosa DK101 containing pAU48 expressing oprD after 14 to 16 hrs by broth dilution method. The assay is classed as functional.
In assay [33] the test system is Staphylococcus aureus. As to the kind of experiment: Antibacterial activity against Staphylococcus aureus N315 after 14 to 16 hrs by broth dilution method. The assay is classed as functional. Put shortly: as §1
Assay [34] has as its system Staphylococcus aureus. As to the kind of experiment: Antibacterial activity against Staphylococcus aureus N315 at 20 ug/ml after 12 hrs by time kill assay. The assay is classed as functional, organism-based. The essentials: (§2)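 Time-kill: overnight MH broth cultures were diluted in saline to OD600 0.08–0.12, and 1 x 10^5 to 5 x 10^5 CFU went into 1 ml MH broth with or without antibiotic and/or 1 mM spermine. Static incubation at 37°C. Timed 100 µl aliquots were plated on LB neat or after 10-fold dilutions, and colonies counted after 18–24 h at 37°C.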

Assay [35] concerns Staphylococcus aureus. As to the kind of experiment: Antibacterial activity against Staphylococcus aureus Mu50 at 20 ug/ml after 12 hrs by time kill assay. Type of assay: functional, organism-based. The essentials:
as §2

The subject of assay [36] is Staphylococcus aureus. As to the kind of experiment: Antibacterial activity against Staphylococcus aureus Mu50 assessed as inhibition of bacterial population at 128 ug/ml after 48 hrs. The assay is classed as functional, organism-based.
For assay [37], the system named is Staphylococcus aureus. As to the kind of experiment: Antibacterial activity against Staphylococcus aureus Mu50 assessed as inhibition of bacterial population at greater than 512 ug/ml after 48 hrs. The assay is classed as functional, organism-based.

≈ marks a conversion by molar mass, not a printed value. Calls of active or inactive are those of the source. No cut-off for these calls is given here.

Consider `NCCCCNCCCN`, for which the result in the assay on Escherichia coli [1], in the assay on Staphylococcus aureus [2], in the assay with Staphylococcus aureus [3], with Escherichia coli [4], in the assay on Escherichia coli [5] and with Staphylococcus aureus [6] was inactive. The outcome with Salmonella typhimurium [7] was inactive.

What is called MIC is the lowest concentration found to suppress growth. Take `CC1(C)S[C@@H]2[C@H](NC(=O)C(C(=O)O)c3ccccc3)C(=O)N2[C@H]1C(=O)O` (stereo not given in full) [CARBENICILLIN]: the MIC was 256 µg/mL (≈ 677 µM) with Pseudomonas aeruginosa [8]; over 1020 µg/mL in the assay on Pseudomonas aeruginosa [9]; 16 µg/mL (≈ 42.3 µM) against Escherichia coli [10]; 16 µg/mL (≈ 42.3 µM) with Escherichia coli [11]; 64 µg/mL (≈ 169 µM) in the assay on Pseudomonas aeruginosa [12]; at least 512 µg/mL in the assay with Staphylococcus aureus [13]. Besides, the MIC with Pseudomonas aeruginosa [14] is 16 µg/mL (≈ 42.3 µM); in the assay on Escherichia coli [15] it was 2 µg/mL (≈ 5.29 µM); with Pseudomonas aeruginosa [16] it was over 1020 µg/mL; with Pseudomonas aeruginosa [17], 256 µg/mL (≈ 677 µM); in the assay with Staphylococcus aureus [19], 1 µg/mL (≈ 2.64 µM); against Salmonella typhimurium [20], 8 µg/mL (≈ 21.1 µM). The MIC with Escherichia coli [21] was 16 µg/mL (≈ 42.3 µM); against Pseudomonas aeruginosa [22], 1020 µg/mL (≈ 2710 µM); against Escherichia coli [23] it was 32 µg/mL (≈ 84.6 µM); against Pseudomonas aeruginosa [24], 64 µg/mL (≈ 169 µM); with Pseudomonas aeruginosa [25], over 1020 µg/mL; against Pseudomonas aeruginosa [26] it was 16 µg/mL (≈ 42.3 µM). In addition, the MIC is 256 µg/mL (≈ 677 µM) in the assay on Pseudomonas aeruginosa [27]; over 1020 µg/mL in the assay on Pseudomonas aeruginosa [28]; 64 µg/mL (≈ 169 µM) with Pseudomonas aeruginosa [29]; 4 µg/mL (≈ 10.6 µM) in the assay on Escherichia coli [30]; 1020 µg/mL (≈ 2710 µM) against Pseudomonas aeruginosa [31]; 64 µg/mL (≈ 169 µM) against Pseudomonas aeruginosa [32]. This compound also registered an MIC against Staphylococcus aureus [33] of 32 µg/mL (≈ 84.6 µM). The outcome in the assay on Pseudomonas aeruginosa [18] was Active.

For the compound POLYMYXIN B, the MIC in the assay on Pseudomonas aeruginosa [8] turned out to be 0.125 µg/mL; against Pseudomonas aeruginosa [9] it was 0.5 µg/mL; against Escherichia coli [10], 0.5 µg/mL; in the assay with Escherichia coli [11], 0.25 µg/mL; against Pseudomonas aeruginosa [12], 0.5 µg/mL; against Staphylococcus aureus [13], 128 µg/mL. Further, the MIC against Pseudomonas aeruginosa [14] was under 0.06 µg/mL; against Pseudomonas aeruginosa [16], 0.125 µg/mL; in the assay on Pseudomonas aeruginosa [17] it was 0.25 µg/mL; in the assay with Staphylococcus aureus [19], 64 µg/mL; in the assay on Salmonella typhimurium [20] (Salmonella enterica subsp. enterica serovar Typhimurium), 0.5 µg/mL; against Pseudomonas aeruginosa [22], 0.125 µg/mL. Also, the MIC was 0.5 µg/mL in the assay on Escherichia coli [23]; 1 µg/mL against Pseudomonas aeruginosa [24]; 0.5 µg/mL against Pseudomonas aeruginosa [25]; 1 µg/mL with Pseudomonas aeruginosa [26]; 0.125 µg/mL in the assay on Pseudomonas aeruginosa [27]; 0.5 µg/mL in the assay with Pseudomonas aeruginosa [28]. Also, the MIC was 0.5 µg/mL in the assay with Pseudomonas aeruginosa [29], 16 µg/mL against Pseudomonas aeruginosa [31], 0.5 µg/mL in the assay on Pseudomonas aeruginosa [32] and 64 µg/mL against Staphylococcus aureus [33].

In the case of `Cc1onc(-c2ccccc2)c1C(=O)N[C@@H]1C(=O)N2[C@@H]1SC(C)(C)[C@@H]2C(=O)O` [OXACILLIN], the MIC against Escherichia coli [10] was 512 µg/mL (≈ 1280 µM); in the assay with Escherichia coli [11], 512 µg/mL (≈ 1280 µM); in the assay with Staphylococcus aureus [13], 512 µg/mL (≈ 1280 µM); in the assay with Staphylococcus aureus [19], 0.12 µg/mL (≈ 0.299 µM); in the assay with Salmonella typhimurium [20], 256 µg/mL (≈ 638 µM); with Staphylococcus aureus [33], 16 µg/mL (≈ 39.9 µM). Also, the result in the assay on Staphylococcus aureus [34], in the assay with Staphylococcus aureus [35] and with Staphylococcus aureus [36] was inactive. In addition, the outcome in the assay on Staphylococcus aureus [37] was Active.

Source of the values: ChEMBL document CHEMBL1145495, “Polyamine effects on antibiotic susceptibility in bacteria” (2007).
